In PMC4018401 (Journal of Medicinal Chemistry, 2014):

Columns and labels:
HepG2 cytotoxicity assay = format: cell-based; details: human, HepG2 cells
[1] = Microsomal stability, rat and human liver microsomes; format: in vitro ADME; details: rat and human hepatic microsomes
[2] = system: P. yoelii (Kenya strain) infected mice; details: side-by-side tests; cited from earlier work
[3] = target: T1, P. falciparum cytochrome bc1 complex (Plasmodium falciparum, UniProt Q02768); assay: Inhibition of P. falciparum cytochrome bc1; format: biochemical
T1 sequence (Q02768 1-376): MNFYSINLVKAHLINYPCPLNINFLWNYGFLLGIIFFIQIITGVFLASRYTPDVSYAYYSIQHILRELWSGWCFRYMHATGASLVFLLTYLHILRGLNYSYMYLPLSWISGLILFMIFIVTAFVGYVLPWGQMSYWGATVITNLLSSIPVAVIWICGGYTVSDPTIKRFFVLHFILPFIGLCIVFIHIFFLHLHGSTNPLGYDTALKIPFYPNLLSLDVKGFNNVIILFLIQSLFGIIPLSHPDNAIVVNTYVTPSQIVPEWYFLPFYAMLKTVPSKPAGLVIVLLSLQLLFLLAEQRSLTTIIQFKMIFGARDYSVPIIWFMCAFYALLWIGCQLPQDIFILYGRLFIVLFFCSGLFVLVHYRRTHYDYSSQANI
Procedure, shortened: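 Cytochrome c reductase assays. P. falciparum mitochondria: stirred cuvette at 35 °C with 100 μM decylubiquinol, 100 μM horse heart cytochrome c, 0.1 mg/mL dodecyl maltoside, 60 mM HEPES pH 7.4, 10 mM malonate, 1.0 mM EDTA, 2.0 mM KCN. Human HEK-293 mitochondria: detergent-solubilised; 50 mM Tricine pH 8.0, 100 mM KCl, 4 mM KCN, 50 μM each substrate. Baseline-subtracted initial rates expressed as fraction of uninhibited control.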

[4] = system: P. falciparum Tm93-C1088 (atovaquone resistant clinical isolate); assay: SYBR Green I parasite growth inhibition, P. falciparum Tm93-C1088; format: cell-based; details: Plasmodium falciparum, 72 h, read-out: EC50 TM93-C1088 (WRAIR)
Procedure, shortened: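 Atovaquone-resistant Thai isolate with cytochrome b Y268S, grown asynchronously in human erythrocytes (RPMI-1640/HEPES/hypoxanthine/Albumax II; 5% O2, 5% CO2, 90% N2). Triplicate 2-fold dilutions, 2% hematocrit, 0.2% starting parasitemia, 72 h at 37 °C. SYBR Green I dye–detergent added for 1 h in the dark at room temperature, fluorescence read at ex 497/em 520 nm. EC50 by nonlinear regression against drug-free wells; at least three determinations.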

[5] = system: P. yoelii (Kenya strain) infected mice; assay: In vivo efficacy against murine malaria; design: species or system Plasmodium yoelii; details: for in vivo antimalarial activity: P. yoelii in mice, oral; for times less effective than 7 against murine malaria: relative to compound 7
Procedure, shortened: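 Female CF1 mice infected intravenously with 2.5–5.0 × 105 P. yoelii (Kenya strain) parasitized erythrocytes from a donor; groups of four. Test compound in PEG-400 given by oral gavage once daily for 4 days, starting the day after inoculation; initial doses 0.1–10 mg/kg/day, adjusted if needed. Chloroquine phosphate as positive control. Day-5 parasitemia read from Giemsa smears. Cure means parasite-free 30 days after the last dose; NRD is the dose needed for cure.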

With Cc1[nH]c2ccccc2c(=O)c1-c1ccc(Oc2ccccc2)cc1 [Compound 3, 2-Methyl-3-(4-phenoxyphenyl)quinolin-4(1H)-one] as the compound, how does the IC50 (HepG2 cytotoxicity assay) read?
Its IC50 is > 10 µM.

With Cc1[nH]c2ccccc2c(=O)c1-c1ccc(Oc2ccc(OC(F)(F)F)cc2)cc1 [Compound 4, 2-Methyl-3-(4-(4-(trifluoromethoxy)phenoxy)phenyl)quinolin-4(1H)-one] as the compound, how does the “metabolic stability in microsomes” value [1] read?
The value was “no detectable degradation”.

And the IC50 (HepG2 cytotoxicity assay)?
Its IC50 is > 10 µM.

Which IC50 (HepG2 cytotoxicity assay) does the source give for Cc1[nH]c2ccc(Cl)cc2c(=O)c1-c1ccc(Oc2ccc(OC(F)(F)F)cc2)cc1 [Compound 5, 6-Chloro-2-methyl-3-(4-(4-(trifluoromethoxy)phenoxy)phenyl)quinolin-4(1H)-one] here?
Its IC50 is > 10 µM.

Which “metabolic stability in microsomes” value [1] does the source give for COc1ccc2c(=O)c(-c3ccc(Oc4ccc(OC(F)(F)F)cc4)cc3)c(C)[nH]c2c1 [Compound 6, 7-Methoxy-2-methyl-3-(4-(4-(trifluoromethoxy)phenoxy)phenyl)quinolin-4(1H)-one] here?
The value was “metabolized at a moderate to intermediate rate”.

And the IC50 (HepG2 cytotoxicity assay)?
Its IC50 is > 10 µM.

For COc1cc2[nH]c(C)c(-c3ccc(Oc4ccc(OC(F)(F)F)cc4)cc3)c(=O)c2cc1Cl [Compound 7, 6-Chloro-7-methoxy-2-methyl-3-(4-(4-(trifluoromethoxy)phenoxy)phenyl) quinolin-4(1H)-one], which “fold more effective than atovaquone against murine malaria” value [2] is on record?
Its value is 30 fold.

What about the “parasite selectivity (P. falciparum vs human cytochrome bc1)” value [3] of the same compound?
The value was ≥ 20000 fold.

What about the EC50 [4] of the same compound?
The EC50 was 0.001 µM.

And the IC50 (HepG2 cytotoxicity assay)?
Its IC50 is > 10 µM.

With COc1cc2[nH]c(C)c(-c3ccc(Oc4ccccc4)cc3)c(=O)c2cc1F [Compound 13, 6-Fluoro-7-methoxy-2-methyl-3-(4-phenoxyphenyl)quinolin-4(1H)-one] as the compound, how does the IC50 (HepG2 cytotoxicity assay) read?
The IC50 was > 10 µM.

For Cc1[nH]c2ccc(F)cc2c(=O)c1-c1ccc(Oc2ccc(OC(F)(F)F)cc2)cc1 [Compound 18a, 6-Fluoro-2-methyl-3-(4-(4-(trifluoromethoxy)phenoxy)phenyl)quinolin-4(1H)-one], which IC50 (HepG2 cytotoxicity assay) is on record?
Its IC50 is > 10 µM.

With COc1cc2[nH]c(C)c(-c3ccc(Oc4ccc(OC(F)(F)F)cc4)cc3)c(=O)c2cc1F [Compound 18b, 6-Fluoro-7-methoxy-2-methyl-3-(4-(4-(trifluoromethoxy)phenoxy)phenyl)quinolin-4(1H)-one] as the compound, how does the IC50 (HepG2 cytotoxicity assay) read?
The IC50 was > 10 µM.

With COc1cc2[nH]c(C)c(-c3ccc(Oc4cccc(OC(F)(F)F)c4)cc3)c(=O)c2cc1Cl [Compound 20a, 6-Chloro-7-methoxy-2-methyl-3-(4-(3-(trifluoromethoxy)phenoxy)phenyl)quinolin-4(1H)-one] as the compound, how does the “metabolic stability in microsomes” value [1] read?
The value was “metabolically unstable”.

What about the “in vivo antimalarial activity” value [5] of the same compound?
The value was “ineffective in vivo”.

With COc1cc2[nH]c(C)c(-c3ccc(Oc4ccc(C(F)(F)F)cc4)cc3)c(=O)c2cc1Cl [Compound 20b, 6-Chloro-7-methoxy-2-methyl-3-(4-(4-(trifluoromethyl)phenoxy)phenyl)quinolin-4(1H)-one] as the compound, how does the “metabolic stability in microsomes” value [1] read?
Its value is “metabolically stable”.

What does the source list for COc1cc2[nH]c(C)c(-c3ccc(Oc4ccc(Cl)cc4)cc3)c(=O)c2cc1Cl [Compound 20c, 6-Chloro-3-(4-(4-chlorophenoxy)phenyl)-7-methoxy-2-methylquinolin-4(1H)-one]?
metabolic stability in microsomes [1]: metabolically stable; times less effective than 7 against murine malaria [5]: 3–10 times; IC50 (HepG2 cytotoxicity assay): > 10 µM

For COc1cc2[nH]c(C)c(-c3ccc(Oc4ccc(F)cc4)cc3)c(=O)c2cc1Cl [Compound 20d, 6-Chloro-3-(4-(4-fluorophenoxy)phenyl)-7-methoxy-2-methylquinolin-4(1H)-one], which “metabolic stability in microsomes” value [1] is on record?
Its value is “metabolically stable”.

What does the source list for COc1cc2[nH]c(C)c(-c3ccc(Oc4ccc(OC(F)(F)F)cc4)nc3)c(=O)c2cc1Cl [Compound 25a, 6-Chloro-7-methoxy-2-methyl-3-(6-(4-(trifluoromethoxy)phenoxy)pyridin-3-yl)quinolin-4(1H)-one]?
times less effective than 7 against murine malaria [5]: 3–10 times; IC50 (HepG2 cytotoxicity assay): > 10 µM

Which IC50 (HepG2 cytotoxicity assay) does the source give for COc1cc2[nH]c(C)c(-c3ccc(Oc4ccc(OC(F)(F)F)cc4)cn3)c(=O)c2cc1Cl [Compound 25b, 6-Chloro-7-methoxy-2-methyl-3-(5-(4-(trifluoromethoxy)phenoxy)pyridin-2-yl)quinolin-4(1H)-one] here?
The IC50 was > 10 µM.

With COc1cc2[nH]c(C)c(-c3cnc(Oc4ccc(OC(F)(F)F)cc4)nc3)c(=O)c2cc1Cl [Compound 25c, 6-Chloro-7-methoxy-2-methyl-3-(2-(4-(trifluoromethoxy)phenoxy)pyrimidin-5-yl)quinolin-4(1H)-one] as the compound, how does the IC50 (HepG2 cytotoxicity assay) read?
Its IC50 is > 10 µM.

Which IC50 (HepG2 cytotoxicity assay) does the source give for O=C1C(O)=C([C@H]2CC[C@H](c3ccc(Cl)cc3)CC2)C(=O)c2ccccc21 [atovaquone, reference compound] here?
The IC50 was > 10 µM.

With CCCCCCCc1c(C)nc2cc(OC)ccc2c1O [endochin, reference compound] as the compound, how does the “in vivo antimalarial activity” value [5] read?
Its value is “inactive in vivo”.

What about the IC50 (HepG2 cytotoxicity assay) of the same compound?
The IC50 was > 10 µM.
